# EBNA-1 inhibitor: blocks EBNA-1 binding to DNA; EBNA-1 DNA binding, fluorescence polarization; inhibition, % at 14.8 µM; actives 0.34% (n = 300,000); in the data active means inhibition above about 28%
# HCV core dimer: HCV core protein dimerization inhibition. TR-FRET GST/Flag-core106 dimerization, 1536-well. inhibition, % at 5 µM. actives 0.33% (n = 300,000). AID 1899;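 active means inhibition above the mean of all tested compounds plus 3 SD, set per screening campaign, cut at about 45% in these data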
#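 Assay system: GST-tagged and Flag-tagged HCV core protein residues 1-106 / Times: compound-protein-antibody incubation 4 h at 22.5 °C / Signal: time-resolved FRET, ex 340 nm, em 617 and 671 nm / Evaluation: % inhibition based on acceptor/donor emission ratio / Benchmarks: wells lacking GST-core106 and wells with excess unlabelled core106 / Repeats: singlicate, one well per compound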
# PP1 counter: counter-screen for PP5 inhibitors: inhibitors of human PP1-alpha. P62136. purified PP1alpha, OMFP fluorescence. inhibition, % at 6.7 µM. actives 0.9% (n = 320,000). AID 2235;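 active means inhibition above the mean inhibition of all tested compounds plus 3 SD, computed separately for each screening campaign, cut at about 15% in these data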
# ZTA counter: blocks Epstein-Barr virus ZTA, an EBNA-1 counter-screen. actives 0.15% (n = 320,000). ZTA-DNA binding, fluorescence polarization. inhibition, % at 11 µM; in the data active means inhibition above about 33%
# Target sequence (P03206 whole entry, looked up): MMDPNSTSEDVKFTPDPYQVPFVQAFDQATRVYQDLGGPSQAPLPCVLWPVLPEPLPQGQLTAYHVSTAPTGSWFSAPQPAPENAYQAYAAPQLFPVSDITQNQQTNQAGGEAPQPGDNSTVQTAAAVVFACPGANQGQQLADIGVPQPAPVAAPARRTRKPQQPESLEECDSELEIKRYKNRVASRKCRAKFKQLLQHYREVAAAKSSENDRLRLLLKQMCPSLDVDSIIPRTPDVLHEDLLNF
# NS3 helicase inh: HCV NS3 helicase inhibition | NS3 helicase DNA unwinding, Cy5 molecular beacon fluorescence | inhibition, % at 10.9 µM | actives 0.56% (n = 290,000);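 active means inhibition above the mean of all tested compounds plus 3 SD, set per campaign, cut at about 35% in these data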;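 further: 0% = DMSO wells and 100% = thioflavine S control wells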
#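 Material: hepatitis C virus NS3 helicase domain fragment enzyme; measured by: Cy5 fluorescence, 0 and 60 min reads; control set: DMSO and thioflavine S; incubation: 60 min unwinding reaction at 25 °C after ATP addition; read-out basis: % inhibition from 60/0 min fluorescence ratio, DMSO 0%, thioflavine S 100%; repeats: singlicate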
# The depositor's hits bear a star; . = no result given. Hits are enriched below; roughly 1.9% of the tested compounds scored in any of these assays.
SMILES,EBNA-1 inhibitor,HCV core dimer,PP1 counter,ZTA counter,NS3 helicase inh
O=C(NCCNC(=O)c1ccccn1)c1ccc(-c2ccccc2)cc1,-5.2,-4.3,-3.4,4.2,1.1
Cc1ccc2[nH]c(O)c(N=NC(=O)CCc3ccccc3)c2c1Br,6.9,-6.3,-1.3,-7.8,-12.6
COc1ccccc1/C=N/NC(=O)c1ccc(CN2C(=O)c3cccc4cccc2c34)cc1,1.4,18.3,16.2*,-6.3,0.3
C#CCOCCOCCOCCNc1nc(N2CCN(C(=O)CCCCCCCCCCNC(=O)[C@H](CO)n3cc(CCCSC)nn3)CC2)nc(N2CCN(C(=O)CCCCCCCCCCNC(=O)[C@@H]([C@H](C)O)n3cc(C)nn3)CC2)n1,3.4,33.2,30.7*,14.1,.
Cc1cc(C)n2c(=O)c3ccc(Cl)cc3nc2c1C#N,-8.4,51.9*,2.9,9.0,-7.7
COc1cc(OC)c(NC(=O)CN(C)S(=O)(=O)c2ccc(-c3ccc(=O)[nH]n3)s2)cc1Cl,-14.0,53.3*,8.5,14.4,-5.4
Fc1cccc(Cl)c1CNc1ccc(N2CCCC2)cc1,13.5,9.3,16.9*,12.7,2.4
Clc1ccc(CN2CCN(c3ccccc3)CC2)cn1,-8.5,-1.0,2.4,3.5,-0.6
Cc1ccc(-n2cc(C(=O)c3ccc(F)cc3)nn2)cc1Cl,-6.5,69.6*,5.7,8.0,-4.6
O=C(NCCCNc1ccnc2cc(Cl)ccc12)c1ccccc1F,2.3,-5.1,-1.1,1.0,5.1
OC(Cn1ccnc1)c1ccc(Cl)cc1Cl (stereo not given),-11.8,-0.8,0.1,-4.1,3.9
C/C(N)=C(/C#N)C(=O)COC(=O)Cc1coc2ccc3ccccc3c12,21.4,5.6,-3.4,1.0,-8.6
COc1ccc(C2CC(c3ccccc3)=NN2c2ccc(/C=N/NC(=O)c3ccncc3)cc2)cc1 (stereo not given),-6.7,47.7*,6.6,8.6,3.6
Cc1cc(Nc2ccc(Cl)cc2)nc(NCc2ccccc2)n1,-0.4,-8.8,17.1*,12.6,-67.7
COc1cccc(NC(=O)CN(C)C(=O)CCc2nc3sc4c(c3c(=O)[nH]2)CCCC4)c1,-8.5,49.2*,1.8,-10.2,9.0
CC(C)[C@H](NC(=O)c1ccco1)C(=O)OCc1cc(=O)n2c(n1)sc1ccccc12,7.0,22.6,-0.5,2.2,0.5
C#CCOCCOCCOCCNc1nc(N2CCN(C(=O)CCCCCCCCCCNC(=O)[C@H]([C@@H](C)CC)n3cc(CCCCCN)nn3)CC2)nc(N2CCN(C(=O)CCCCCCCCCCNC(=O)[C@@H]([C@H](C)CC)n3cc(CCCCCN)nn3)CC2)n1,-4.8,-4.4,64.2*,65.4*,.
O=c1[nH]c(C2CCCN(S(=O)(=O)c3ccccc3)C2)nc2c1nnn2Cc1ccc2c(c1)OCCO2 (stereo not given),-6.6,17.2,1.1,5.2,20.8
COc1ccc(S(=O)(=O)Nc2cc(C)c(O)c(S(=O)(=O)c3ccccc3)c2)cc1,6.4,-2.2,-4.5,-2.7,-4.1
CCC(=O)NC(c1ccc(OC)cc1)c1cc(Cl)c2cccnc2c1O (stereo not given),1.0,4.0,16.3*,16.4,-6.2
Cc1cccc2c1-c1sc(C(=O)Nc3cccnc3)cc1CO2,-0.7,0.3,3.9,-3.0,-2.4
O=S(=O)(Nc1ncnc2sc3c(c12)CCC3)c1ccc(Cl)s1,8.5,46.6*,3.0,16.6,22.9
Cc1cc(C2=NNC(=Nc3ccccc3)SC2)c(C)n1C,-4.6,41.3,16.3*,-14.0,0.3
